ChEMBL document CHEMBL3259704, “Second generation steroidal 4-aminoquinolines are potent, dual-target inhibitors of the botulinum neurotoxin serotype A metalloprotease and P. falciparum malaria” (J Med Chem, 2014)
The source made the active and inactive calls. No cut-off for these calls is given here.

Key:
[1] = target: Botulinum neurotoxin type A (Clostridium botulinum) (UniProt P0DPI0); assay: Inhibition of Clostridium botulinum recombinant BoNT/A light chain using N-terminal acetylated, C-terminal aminated SNAP-25 (187-203) as substrate at 20 uM by reverse-phase HPLC analysis
Summary of the method: (§1)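 Recombinant BoNT/A LC with SNAP-25 187–203 peptide substrate in 40 mM HEPES–0.05% Tween, pH 7.3, with 0.5 mg/mL BSA and 50 μM excess Zn, at 37 °C. Quenched with TFA; reverse-phase HPLC product/substrate peak areas give percent inhibition, run in duplicate.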

[2] = target: Botulinum neurotoxin type A (Clostridium botulinum, UniProt P0DPI0); assay: Inhibition of Clostridium botulinum recombinant BoNT/A light chain using N-terminal acetylated, C-terminal aminated SNAP-25 (187-203) as substrate by reverse-phase HPLC analysis
Summary of the method: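 Same HPLC LC cleavage assay (pH 7.3 HEPES/Tween, BSA, excess Zn, 37 °C). […] Ki comes from velocity versus substrate at several inhibitor levels, globally fit to a competitive model.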

[3] = target: Botulinum neurotoxin type A (Clostridium botulinum) (UniProt P0DPI0); assay: Inhibition of Clostridium botulinum recombinant BoNT/A light chain using N-terminal acetylated, C-terminal aminated SNAP-25 (187-203) as substrate at 10 uM by reverse-phase HPLC analysis; summary of the method: as §1
[4] = system: Plasmodium falciparum; assay: Antimalarial activity against CQ-resistant, MFQ-susceptible Plasmodium falciparum W2 clone Indochina 1 isolate assessed as inhibition of parasite proliferation by MSF assay; format: functional, organism-based
Summary of the method: (§2)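 SYBR Green I fluorescence (MSF) microtiter drug-sensitivity assay: malarial DNA content is the measure of in vitro parasite proliferation. Resistance index is the IC90 ratio of the resistant strain to D6.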

[5] = system: Plasmodium falciparum; assay: Antimalarial activity against CQ, MFQ-susceptible Plasmodium falciparum D6 clone Sierra 1/UNC isolate assessed as inhibition of parasite proliferation by MSF assay; format: functional, organism-based; summary of the method: as §2
[6] = system: Plasmodium falciparum; assay: Antimalarial activity against CQ, MFQ-resistant Plasmodium falciparum TM91C235 clone Southeast asian isolate assessed as inhibition of parasite proliferation by MSF assay; format: functional, organism-based; summary of the method: as §2
[7] = system: HepG2; assay: Cytotoxicity against human HepG2 cells assessed as cell viability after 48 hrs by MTT assay; format: cell-based; settings: HepG2, 48 h
[8] = Selectivity index, ratio of IC50 for human HepG2 cells to IC50 for CQ-resistant, MFQ-susceptible Plasmodium falciparum W2 clone Indochina 1 isolate; format: toxicity, cell-based; settings: read-out: Ratio IC50
[9] = Selectivity index, ratio of IC50 for human HepG2 cells to IC50 for CQ, MFQ-susceptible Plasmodium falciparum D6 clone Sierra 1/UNC isolate; format: toxicity, cell-based; settings: read-out: Ratio IC50
[10] = Selectivity index, ratio of IC50 for human HepG2 cells to IC50 for CQ, MFQ-resistant Plasmodium falciparum TM91C235 clone Southeast asian isolate; format: toxicity, cell-based; settings: read-out: Ratio IC50
[11] = system: PBMC; assay: Cytotoxicity against human PBMC assessed as inhibition of cell survival after 72 hrs; format: cell-based
Summary of the method: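 PBMC from heparinized healthy-donor blood (Histopaque) in RPMI-1640 with 10% FCS and PHA stimulation, 200 000 cells/well, with compounds in DMSO, 72 h at 37 °C, 6% CO2.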

[12] = Half life in human liver microsomes; format: ADME; settings: liver microsomes
[13] = Half life in mouse liver microsomes; format: ADME; settings: liver microsomes
[14] = target: Botulinum neurotoxin type A (Clostridium botulinum) (UniProt P0DPI0); assay: Inhibition of Clostridium botulinum BoNT/A-mediated SNAP-25 cleavage in chicken embryo neurons assessed as intact SNAP-25 level at […] preincubated for 45 mins followed by co-incubation with BoNT/A for 3.5 hrs by western blot analysis; parameters: scale not given: the % may be the effect or the level left
[15] = target: Botulinum neurotoxin type A (Clostridium botulinum) (UniProt P0DPI0); assay: Inhibition of Clostridium botulinum BoNT/A-mediated SNAP-25 cleavage in chicken embryo neurons assessed as intact SNAP-25 level at […] preincubated for 45 mins followed by co-incubation with BoNT/A for 3.5 hrs by western blot analysis in presence of 5 uL of 100 nM antibiotic bafilomycin; parameters: scale not given: the % may be the effect or the level left
[16] = target: Botulinum neurotoxin type A (Clostridium botulinum) (UniProt P0DPI0); assay: Inhibition of Clostridium botulinum BoNT/A-mediated SNAP-25 cleavage in chicken embryo neurons assessed as intact SNAP-25 level at […] preincubated for 45 mins followed by co-incubation with BoNT/A for 3.5 hrs by western blot analysis in presence of 25 uL of 100 nM antibiotic bafilomycin; parameters: scale not given: the % may be the effect or the level left
[17] = system: Plasmodium falciparum; assay: Resistance index, ratio of IC90 for CQ, MFQ-resistant Plasmodium falciparum TM91C235 clone Southeast asian isolate to IC90 for CQ, MFQ-susceptible Plasmodium falciparum D6 clone Sierra 1/UNC isolate; format: functional; summary of the method: as §2
[18] = system: Plasmodium falciparum; assay: Resistance index, ratio of IC90 for CQ-resistant, MFQ-susceptible Plasmodium falciparum W2 clone Indochina 1 isolate to IC90 for CQ, MFQ-susceptible Plasmodium falciparum D6 clone Sierra 1/UNC isolate; format: functional; summary of the method: as §2
[19] = system: Plasmodium berghei; assay: Antimalarial activity against Plasmodium berghei infected in ICR mouse assessed as host survival at 40 to 160 mg/kg/day, po administered on day 3, 4 and 5 post-infection measured on day 13 after infection; format: functional, organism-based
[20] = system: Mus musculus; assay: Toxicity in ICR mouse infected with Plasmodium berghei assessed as tissue damage at 40 to 160 mg/kg/day, po administered on day 3, 4 and 5 post-infection; format: organism-based; parameters: route oral; settings: in vivo
[21] = system: Plasmodium falciparum; assay: Resistance index, ratio of IC50 for CQ, MFQ-resistant Plasmodium falciparum TM91C235 clone Southeast asian isolate to IC50 for CQ, MFQ-susceptible Plasmodium falciparum D6 clone Sierra 1/UNC isolate; format: functional
[22] = system: Plasmodium falciparum; assay: Resistance index, ratio of IC50 for CQ-resistant, MFQ-susceptible Plasmodium falciparum W2 clone Indochina 1 isolate to IC50 for CQ, MFQ-susceptible Plasmodium falciparum D6 clone Sierra 1/UNC isolate; format: functional

Sequence of Botulinum neurotoxin type A (Clostridium botulinum) (P0DPI0 2-448 limits assumed): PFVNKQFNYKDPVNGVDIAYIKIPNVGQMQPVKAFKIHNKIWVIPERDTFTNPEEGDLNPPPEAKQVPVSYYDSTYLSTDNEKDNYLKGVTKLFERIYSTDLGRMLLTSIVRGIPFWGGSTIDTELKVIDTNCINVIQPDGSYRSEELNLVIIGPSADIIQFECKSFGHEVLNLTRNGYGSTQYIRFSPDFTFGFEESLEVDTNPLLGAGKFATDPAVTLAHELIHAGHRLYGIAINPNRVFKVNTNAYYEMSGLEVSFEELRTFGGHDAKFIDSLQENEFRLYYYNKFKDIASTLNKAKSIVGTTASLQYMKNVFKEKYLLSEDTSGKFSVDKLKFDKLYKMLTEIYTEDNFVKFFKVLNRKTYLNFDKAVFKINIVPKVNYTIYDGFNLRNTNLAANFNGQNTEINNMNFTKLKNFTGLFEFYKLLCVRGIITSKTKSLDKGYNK
Sequence of Botulinum neurotoxin type A (P0DPI0 2-448 limits assumed): as above

Row | SMILES | inhibition [1] | Ki [2] | IC50 [4] | IC50 [5] | IC50 [6] | IC50 [7] | selectivity ratio [8] | selectivity ratio [9] | selectivity ratio [10] | IC50 [11] | IC50 [2] | half-life [12] | half-life [13] | Activity [14] | Activity [15] | IC90 [4] | IC90 [5] | IC90 [6] | Ratio [17] | Ratio [18] | also measured
1 | CC(=O)O[C@H]1C[C@H]2[C@@H]([C@H](OC(C)=O)C[C@@H]3CC(NCCNc4ccnc5cc(Cl)ccc45)CC[C@@]32C)[C@@H]2CC[C@H]([C@H](C)CCCNCCNc3ccnc4cc(Cl)ccc34)[C@@]12C (some centres undefined) | 96.5% | 341 nM | 98.2 nM | 120 nM | 124 nM | 3.77 µM | 38 | 32 | 30 | 302 nM | – | – | – | – | – | – | – | – | – | – | inhibition [3]: Active
2 | CC(=O)O[C@H]1C[C@H]2[C@@H]([C@H](OC(C)=O)C[C@@H]3C[C@H](N(C)C)CC[C@@]32C)[C@@H]2CC[C@H]([C@H](C)CCCN(C)CCCNc3ccnc4cc(Cl)ccc34)[C@@]12C | 86.9% | – | 57 nM | 152 nM | 74.6 nM | 5.28 µM | 93 | 35 | 71 | – | 1290 nM | 60 min | 60 min | – | – | – | – | – | – | – | –
3 | CC(=O)N[C@@H]1CC[C@@]2(C)[C@@H](C1)C[C@@H](OC(C)=O)[C@@H]1[C@@H]2C[C@H](OC(C)=O)[C@]2(C)[C@@H]([C@H](C)CCCNCCNc3ccnc4cc(Cl)ccc34)CC[C@@H]12 | 74% | – | – | 16.6 nM | 15.2 nM | 1.92 µM | 126 | 116 | 126 | – | 2460 nM | – | – | 16% | 28% | 62.2 nM | 31.8 nM | 34.6 nM | 1.09 | 1.96 | Activity [16]: 36%
4 | CC(=O)O[C@H]1C[C@H]2[C@@H]([C@H](OC(C)=O)C[C@@H]3CC(NCCCNc4ccnc5cc(Cl)ccc45)CC[C@@]32C)[C@@H]2CC[C@H]([C@H](C)CCCNCCCNc3ccnc4cc(Cl)ccc34)[C@@]12C (mixture of isomers) | 97.2% | 171 nM | 108 nM | 143 nM | 195 nM | 4.68 µM | 43 | 32 | 24 | – | – | – | – | – | – | – | – | – | – | – | inhibition [3]: Active
5 | CC(=O)O[C@H]1C[C@H]2[C@@H]([C@H](OC(C)=O)C[C@@H]3C[C@H](N)CC[C@@]32C)[C@@H]2CC[C@H]([C@H](C)CCCN(C)CCNc3ccnc4cc(Cl)ccc34)[C@@]12C | 89.5% | – | 2.88 nM | 3.6 nM | 6.18 nM | 14.4 µM | 4990 | 4000 | 2330 | 2590 nM | 1140 nM | 60 min | 60 min | – | – | 3.74 nM | 4.46 nM | 9.2 nM | 2.06 | 0.84 | Activity [19]: inactive; Activity [20]: Non-toxic
6 | CC(=O)O[C@H]1C[C@H]2[C@@H]([C@H](OC(C)=O)C[C@@H]3C[C@H](N)CC[C@@]32C)[C@@H]2CC[C@H]([C@H](C)CCCNCCNc3ccnc4cc(Cl)ccc34)[C@@]12C | 89.3% | 3220 nM | 161 nM | – | 147 nM | 5.61 µM | 35 | 39 | 38 | 7880 nM | 810 nM | – | – | 77% | 88% | 235 nM | 176 nM | 220 nM | 1.25 | 1.33 | Activity [16]: 81%
7 | CC(=O)O[C@H]1C[C@H]2[C@@H]([C@H](OC(C)=O)C[C@@H]3C[C@H](N(C)C)CC[C@@]32C)[C@@H]2CC[C@H]([C@H](C)CCCNCCNc3ccnc4cc(Cl)ccc34)[C@@]12C | 93.5% | – | 19.7 nM | 42.3 nM | 32.4 nM | 14.1 µM | 714 | 333 | 435 | – | 1020 nM | 60 min | 60 min | – | – | – | – | – | – | – | Ratio IC50 [21]: 0.77; Ratio IC50 [22]: 47
8 | CC(=O)O[C@H]1C[C@H]2[C@@H]([C@H](OC(C)=O)C[C@@H]3C[C@H](N)CC[C@@]32C)[C@@H]2CC[C@H]([C@H](C)CCCN(CCC[C@@H](C)[C@H]3CC[C@H]4[C@@H]5[C@H](OC(C)=O)C[C@@H]6C[C@H](N)CC[C@]6(C)[C@H]5C[C@H](OC(C)=O)[C@]34C)CCNc3ccnc4cc(Cl)ccc34)[C@@]12C | 82.2% | – | 78 nM | – | 85.9 nM | 1.65 µM | 21 | 19 | 19 | – | 3050 nM | – | – | 89% | 96% | 105 nM | 114 nM | 175 nM | 1.54 | 0.92 | Activity [16]: 93%
